Reference: PMC5204206 (ACS Omega, 2016)
Where two headings read alike, the source gives them in different places.

Columns and labels:
streptavidin (SA) [1] = molecular target: T1, streptavidin (SA) (Streptomyces avidinii, UniProt P22629); assay: Comparison of Trp-FRET acceptors; settings: for FF (FRET fold effect): FF = Iad/Ia; for Iad (intensity of FRET acceptor, sensitivity): acceptor 100 nM bound to SA 400 nM, Ex. 295 nm, at Em. λmax, normalized to Id; for Fold less sensitive than PB (12) as Trp-FRET acceptor / E (efficiency of FRET with tryptophan): bound to SA; for E (efficiency of FRET with tryptophan): E = 1 – Ida/Id
Procedure, shortened: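 Biotin-linked fluorophore acceptors (100 nM) bound to streptavidin (400 nM, as monomer) in PBS pH 7.4. Tryptophan excited at 295 nm; acceptor intensity (Iad) read at its emission λmax and normalized to donor intensity (Id). FRET efficiency E = 1 − Ida/Id; fold effect FF = Iad/Ia.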

[2] = Photophysical properties of probes in PBS; type: physicochemical; settings: for ε (molar extinction coefficient): PBS (0.5% DMSO), at absorbance λmax; for Fold by which PB-derived probe 12 is brighter than this probe: aqueous PBS (pH 7.4)
Procedure, shortened: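 ε: Beer's-law plots of absorbance at λmax vs concentration in PBS (0.5% DMSO), 1 cm path; least-squares fit through zero. Spectra: 32 µM for absorbance, 50 nM for emission, excited at λmax. Φ by Williams' method: excitation 396 nm, integrated emission 415–700 nm at 5–160 nM, plotted against absorbance extrapolated from higher concentrations; coumarin 102 standard (Φ = 0.66 in water).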

[3] = cited from earlier work
streptavidin (SA) [4] = molecular target: T1, streptavidin (SA); assay: Competition binding
streptavidin (SA) [5] = molecular target: T1, streptavidin (SA); assay: Direct binding to SA quantified by Trp-FRET
Procedure, shortened: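 Tryptophan excited at 295 nm, emission read at 460 nm, averaged over three readings. SA-alone and free-probe signals subtracted, then corrected by quenching ratio (Iad = IFRET/Qr). Plotted against SA monomer concentration; one-site specific binding fit, triplicate.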

streptavidin (SA) [6] = molecular target: T1, streptavidin (SA); assay: Isothermal titration calorimetry; type: binding
streptavidin (SA) [7] = molecular target: T1, streptavidin (SA); assay: Binding to SA by quenching or enhancement of PB fluorescence
Procedure, shortened: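 Streptavidin at varied concentrations (spanning at least 20–80% complexation) incubated 1 h at room temperature with shaking in PBS pH 7.4 with fixed PB-linked probe (5 or 25 nM). Ex 400 nm, em 460 nm. SA-alone background subtracted. Change in fluorescence normalized and plotted against SA monomer concentration; one-site specific binding fit, triplicate. For one probe, the three highest SA concentrations (64–256 nM) were excluded.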

| FF (FRET fold effect) (streptavidin (SA) [1]) | Iad (intensity of FRET acceptor, sensitivity) (streptavidin (SA) [1]) | E (efficiency of FRET with tryptophan) (streptavidin (SA) [1]) | ε (molar extinction coefficient) [2] | Ki (streptavidin (SA) [4]) [nM] | Kd (streptavidin (SA) [6]) [nM] | SMILES | further results |
| --- | --- | --- | --- | --- | --- | --- | --- |
| – | – | – | – | 188 ± 25 | – | C[C@@H]1NC(=S)NC1CCCCCC(=O)OCc1ccccc1 (stereo partly drawn) [compound 22, Benzyl 6-((5S)-5-methyl-2-thioxoimidazolidin-4-yl)hexanoate] | – |
| – | – | – | – | 693 ± 91 | – | COC(=O)CCCCC[C@H]1NC(=S)N[C@H]1C [compound 21, Methyl 6-((4R,5S)-5-methyl-2-thioxoimidazolidin-4-yl)hexanoate] | – |
| – | – | – | – | – | 125 ± 45 | C[C@@H]1NC(=S)N[C@@H]1CCCCCC(=O)NCCNC(=O)c1cc2cc(F)c(O)c(F)c2oc1=O [compound 18, 6,8-Difluoro-7-hydroxy-N-(2-(6-((4R,5S)-5-methyl-2-thioxoimidazolidin-4-yl)hexanamido)ethyl)-2-oxo-2H-chromene-3-carboxamide] | Kd (streptavidin (SA) [5]): 145 ± 19 nM; Change of fluorescence of PB-linked ligand on binding to SA (streptavidin (SA) [7]): enhanced |
| – | – | – | – | 1350 ± 180 | 1550 ± 270 | C[C@@H]1NC(=S)N[C@@H]1CCCCCC(=O)O [compound 20, 6-((4R,5S)-5-Methyl-2-thioxoimidazolidin-4-yl)hexanoic Acid] | – |
| – | – | – | – | – | 12 ± 4 | O=C(CCCC[C@@H]1SC[C@@H]2NC(=S)N[C@@H]21)NCCNC(=O)c1cc2cc(F)c(O)c(F)c2oc1=O [compound 17, 6,8-Difluoro-7-hydroxy-2-oxo-N-(2-(5-((3aS,4S,6aR)-2-thioxohexahydro-1H-thieno[3,4-d]imidazol-4-yl)pentanamido)ethyl)-2H-chromene-3-carboxamide] | Kd (streptavidin (SA) [5]): 11 ± 2 nM; Change of fluorescence of PB-linked ligand on binding to SA (streptavidin (SA) [7]): partially quenched |

Second part, the compound before the results:

| SMILES | FF (FRET fold effect) (streptavidin (SA) [1]) | Iad (intensity of FRET acceptor, sensitivity) (streptavidin (SA) [1]) | E (efficiency of FRET with tryptophan) (streptavidin (SA) [1]) | ε (molar extinction coefficient) [2] | Ki (streptavidin (SA) [4]) [nM] | Kd (streptavidin (SA) [6]) [nM] | further results |
| --- | --- | --- | --- | --- | --- | --- | --- |
| O=C(CCCC[C@@H]1SC[C@@H]2NC(=O)N[C@@H]21)NCCNC(=O)Cc1cc(=O)oc2cc(O)ccc12 [compound 14, N-(2-(2-(7-Hydroxy-2-oxo-2H-chromen-4-yl)acetamido)ethyl)-5-((3aS,4S,6aR)-2-oxohexahydro-1H-thieno[3,4-d]imidazol-4-yl)pentanamide] | 4.8 | 2.2 | 0.21 | 7800 M^–^1cm^–^1 | – | – | Fold less sensitive than PB (12) as Trp-FRET acceptor (streptavidin (SA) [1]; compared with 12): 1.5 fold; Reduction of FRET fold effect (FF), factor (streptavidin (SA) [1]; compared with 12, due to increased excitation at 295 nm): 4; Fold by which PB-derived probe 12 is brighter than this probe [2]: ~3 fold; Φf (quantum yield) [3]: 0.47[6] |
| CN(C)c1ccc2c(CC(=O)NCCNC(=O)CCCC[C@@H]3SC[C@@H]4NC(=O)N[C@@H]43)cc(=O)oc2c1 [compound 15, N-(2-(2-(7-(Dimethylamino)-2-oxo-2H-chromen-4-yl)acetamido)ethyl)-5-((3aS,4S,6aR)-2-oxohexahydro-1H-thieno[3,4-d]imidazol-4-yl)pentanamide] | 8.0 | 0.6 | 0.35 | 11 600 M^–^1cm^–^1 | – | – | Fold less sensitive than PB (12) as Trp-FRET acceptor (streptavidin (SA) [1]; compared with 12): 6 fold; Fold by which PB-derived probe 12 is brighter than this probe [2]: ~17 fold; Φf (quantum yield) [3]: 0.06[6] |
| O=C(O)CCCC[C@@H]1SC[C@@H]2NC(=O)N[C@@H]21 [biotin, reference compound] | – | – | – | – | – | – | Effect of competitor on FRET from 12 bound to SA (streptavidin (SA) [1]; biotin 10 μM, 12 100 nM, SA monomer 400 nM): blocked FRET |
| O=C(CCCC[C@@H]1SC[C@@H]2NC(=O)N[C@@H]21)NCCNC(=O)c1cc2cc(F)c(O)c(F)c2oc1=O [compound 12, 6,8-Difluoro-7-hydroxy-2-oxo-N-(2-(5-((3aS,4S,6aR)-2-oxohexahydro-1H-thieno[3,4-d]imidazol-4-yl)pentanamido)ethyl)-2H-chromene-3-carboxamide] | 19.2 | 3.3 | 0.40 | 24 200 M^–^1cm^–^1 | – | – | Φf (quantum yield) ([2]; PBS, relative to coumarin 102): 0.74 |
| O=C(O)c1cc2cc(F)c(O)c(F)c2oc1=O [PB, 6,8-Difluoro-7-hydroxy-2-oxo-2H-chromene-3-carboxylic Acid, reference compound] | – | – | – | – | – | – | ε (molar extinction coefficient) [3]: 29 500 M^–1 cm^–1 |
